This is a sample that favours compounds with a hit; in the whole collection about 1.7% have one here.
STEP block: STEP (human) phosphatase inhibition | P54829 | recombinant STEP, OMFP fluorogenic substrate, fluorescence | inhibition, % at 20 µM | 360,000 tested, 0.25% active | AID 588621;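 active = inhibition at 20 µM, scaled per plate between control wells, above about 37%, limit read from the data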
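Material: STEP (striatal-enriched tyrosine phosphatase) enzyme, cell-free; Compound dosing: 20 µM single dose in 1% DMSO; Technique: fluorescence read at 480 nm ex / 540 nm em; Times: reaction 20 min, ambient temperature; Medium: 50 mM Bis-Tris pH 6.0 with 2.5 mM DTT and 0.005% Tween 20; Also added: OMFP at 25 µM.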
DNMT1 inh: DNMT1 (human) enzyme inhibition | DNMT1 molecular beacon, Hinp1I cleavage, fluorescence | inhibition (reported as % activation of signal), % at 10 µM | 360,000 tested, 0.83% active | AID 588458; in the data active = inhibition above about 50%
LMPTP block: LMPTP (human) inhibition. recombinant LMPTP-A, OMFP fluorogenic substrate, fluorescence intensity. inhibition, % at 20 µM. 360,000 tested, 0.22% active;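 active = compounds that cut the enzyme signal by at least half of the control window in the single-dose screen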
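Test system – LMPTP-A phosphatase enzyme · Quantity – 0.625 nM LMPTP-A final · Reagent – OMFP substrate, 400 µM final · Dosing – one test concentration per compound, 20 µM, with 3% DMSO overall · Timing – 50 min enzyme reaction at room temperature, protected from light · Detection – fluorescence intensity · Controls – substrate-only low control, DMSO enzyme-plus-substrate high control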
CASP6 VEID inh: inhibitors of human caspase-6; P55212; purified caspase-6, Z-VEID-R110 cleavage fluorescence; inhibition, % at 12.5 µM; 350,000 tested, 0.53% active;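 active = mean inhibition across replicates at least about 35%, with every replicate also reaching that limit, limit read from the data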
Target sequence (P55212 24-179 limits assumed): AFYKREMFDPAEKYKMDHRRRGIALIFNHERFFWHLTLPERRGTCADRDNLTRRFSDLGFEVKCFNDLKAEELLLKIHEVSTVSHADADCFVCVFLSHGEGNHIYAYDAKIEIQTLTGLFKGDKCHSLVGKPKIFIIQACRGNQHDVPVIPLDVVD
Target sequence (P55212 194-293 limits assumed): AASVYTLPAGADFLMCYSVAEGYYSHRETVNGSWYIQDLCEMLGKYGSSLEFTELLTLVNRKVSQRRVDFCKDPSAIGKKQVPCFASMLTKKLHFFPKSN
Scp-1 inhibitor: blocks human Scp-1 phosphatase activity. inhibition, % at 20 µM. Recombinant Scp1, phosphopeptide, malachite green phosphate absorbance. AID 493091. 340,000 tested, 0.88% active. Q9GZU7;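 active = inhibition above about 50% at 20 µM, limit read from the data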
Target sequence (Q9GZU7 76-261 limits assumed): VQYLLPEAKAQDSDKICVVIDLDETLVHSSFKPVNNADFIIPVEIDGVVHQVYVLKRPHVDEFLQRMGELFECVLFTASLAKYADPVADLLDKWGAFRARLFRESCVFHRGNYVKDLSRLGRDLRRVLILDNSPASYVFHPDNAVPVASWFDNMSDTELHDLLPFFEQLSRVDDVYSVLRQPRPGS
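Material: truncated SCP-1 phosphatase (76-261aa) / Buffer or medium: 50 mM Tris acetate pH 5.5, 0.005% Tween-20, 10 mM MgCl2 / Compound dosing: one concentration, 20 µM, with 1.0% DMSO / Incubation: 45 min room-temperature reaction, 5 min colour, 30 min stabiliser / Detection: colorimetric free-phosphate detection, absorbance 630 nm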
SUMO1 PPI mod: SUMO1-SIM interaction modulation. P63165. SUMO1 binding to a labelled peptide, TR-FRET, 1 h. inhibition, % at 20 µM. 360,000 tested, 0.33% active. AID 602429; in the data active = inhibition above about 37%
Target sequence (P63165 whole entry, looked up): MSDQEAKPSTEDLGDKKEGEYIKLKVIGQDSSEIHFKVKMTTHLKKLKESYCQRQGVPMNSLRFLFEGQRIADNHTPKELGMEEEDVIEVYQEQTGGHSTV
Scp1 confirm: confirmation of human Scp-1 phosphatase inhibitors; shares compounds with Scp-1 inhibitor; recombinant SCP-1 catalytic domain, phosphate release, malachite green absorbance; inhibition, % at 20 µM; 2,500 tested, 61% active
MG interference: interferes with malachite green readout, flagging false Scp-1 hits; AID 540313; apparent inhibition (interference), % at 20 µM; shares compounds with Scp-1 inhibitor; 2,500 tested, under 10 active; Colorimetric interference counterscreen, malachite green absorbance 630 nm;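 note: compounds added after enzyme reaction finished so only phosphate colour detection is probed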
Scp-1 Tm shift: validation of human Scp-1 inhibitors by thermal shift binding; shares compounds with Scp-1 inhibitor; Recombinant SCP1, Sypro Orange thermal shift Tm; thermal shift relative to vanadate control, % at 40 µM; 1,500 tested, 25% active; AID 540329;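 active = substances whose mean melting-temperature shift, as a percentage of the reference inhibitor's shift, reaches about 5.3%, limit read from the data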
Hits are given with their value; n = inactive; x = no result given.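 Rule for the calls, unless noted: active = inhibition of at least 30% at 20 µM; inactive = the rest.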

SMILES | STEP block | DNMT1 inh | LMPTP block | CASP6 VEID inh | Scp-1 inhibitor | SUMO1 PPI mod | Scp1 confirm | MG interference | others
O=C(NNC(=O)c1ccc(-c2ccccc2)cc1)c1ccccc1 | n | n | n | n | 74 | n | 54 | n | Scp-1 Tm shift=5.7
Cc1cc(N2CCN(C(=O)c3[nH]c(C(F)(F)F)nc3-c3ccccc3)CC2)c2ccccc2n1 | n | n | n | n | x | n | x | x
CC(=O)OCC[n+]1c(C)n(-c2ccccc2)c2ccc(Cl)cc21 | n | n | n | n | 90 | n | n | n
CC(=O)Nc1ccc(/C(C)=N/NC(=O)c2ccc(COc3ccccc3Cl)o2)cc1 | n | n | n | n | 104 | n | 65 | n | Scp-1 Tm shift=n
Cc1nnsc1-c1c(C(=O)N2CCOCC2)c(C)nn1-c1ccccc1 | n | n | n | n | n | n | x | x
Cc1ccc(NC(=O)Cn2nnc(C(=O)NCCc3ccccc3)c2N)cc1Cl | n | n | n | n | n | n | x | x
COc1ccc(C2CC(c3ccc(F)cc3)n3nc(NC(=O)c4ccco4)nc3N2)cc1 (stereo not given) | n | n | n | n | n | n | x | x
O=C1OCCN1C(=O)[C@H]1[C@H](c2ccc([N+](=O)[O-])cc2)C(c2ccccc2)=NN1c1ccccc1 | n | n | n | n | n | n | x | x
Cn1cnnc1SCC(=O)c1ccco1 | n | n | n | n | n | n | x | x
O=C(Cc1ccccc1)NNc1c2ccccc2nc2ccccc12 | n | n | n | x | n | n | x | x
Cc1nc2ccccc2n1S(=O)(=O)c1ccc(S(=O)(=O)N2CCCCCC2)cc1 | n | n | n | x | n | n | x | x
C=CCOc1ccc(Br)cc1/C=C1/SC(=Nc2ccc(C(=O)O)cc2)NC1=O | 65 | n | 81 | n | 86 | n | 75 | n | Scp-1 Tm shift=n
O=C(N/N=C/c1ccccn1)c1cc(-c2ccc(Br)s2)[nH]n1 | n | n | n | n | 67 | n | 52 | n | Scp-1 Tm shift=n
O=C(Nc1nnc(SCc2c(Cl)cccc2Cl)s1)C1CC(=O)N(c2ccc3c(c2)OCCO3)C1 (stereo not given) | n | n | n | n | 67 | n | 66 | n | Scp-1 Tm shift=n
O=C(Cn1ncc(Cl)c(Cl)c1=O)NC1CCS(=O)(=O)C1 (stereo not given) | n | n | n | n | 88 | n | 69 | n | Scp-1 Tm shift=n
Clc1ccc(NNc2ccnc3cc(Cl)ccc23)cc1 | n | n | n | x | n | n | x | x
O=C(Nc1cccc(NC(=O)c2ccccc2Cl)c1)c1ccco1 | n | n | n | n | n | n | x | x
O=C(NCc1ccc2c(c1)OCO2)C1CC(=O)N(CCc2ccccc2)C1 (stereo not given) | n | n | n | n | n | n | n | n
CCNc1nc(NCC)n2c(SCC(=O)Nc3ccc(F)cc3)nnc2n1 | n | 55 | n | n | 54 | n | 55 | n | Scp-1 Tm shift=n
O=c1c2cc(-c3ccccc3)sc2nc2n1N=C(c1ccccc1)CS2 | n | n | n | n | 108 | n | 59 | n | Scp-1 Tm shift=n
COc1ccc(NC(=O)Nc2ccccc2F)c(C)c1 | n | n | n | n | n | n | x | x
CCC(=O)Nc1ccc(C2=Nn3c(nnc3C(C)C)SC2)cc1 | n | n | n | n | n | n | x | x
O=C1NC(c2ccc(Cl)cc2Cl)Oc2ccccc21 (stereo not given) | n | n | n | n | n | n | x | x
O=C1NCCN1CCNS(=O)(=O)c1ccc(F)c(Cl)c1 | n | n | n | n | n | n | n | n
O=C(CCCCCNC(=O)c1ccccc1)N/N=C/c1ccco1 | n | n | n | n | 52 | n | 32 | n | Scp-1 Tm shift=n
SMILES | STEP block | DNMT1 inh | LMPTP block | CASP6 VEID inh | Scp-1 inhibitor | SUMO1 PPI mod | Scp1 confirm | MG interference | others
COc1ccc(C(=O)Nc2ccc3c(c2)C(=O)c2ccccc2C3=O)cc1OC | 55 | 57 | n | x | 66 | n | n | n
C[C@@H]1CCCCO[C@H](CN(C)C(=O)C2CCCCC2)[C@H](C)CN([C@@H](C)CO)C(=O)c2cc(NS(=O)(=O)c3cn(C)cn3)ccc2O1 | x | x | x | n | x | x | x | x
O=C(/C=C1\SC(=O)N(CC(=O)Nc2ccc(F)cc2)C1=O)Nc1ccc(Cl)cc1 | n | n | n | n | n | n | x | x
Cc1cccc(C)c1NC(=O)CCCCCC1NC(=O)NC1C (stereo not given) | n | n | n | n | n | n | n | n
COc1ccccc1NCCC(=O)O | n | n | n | n | n | n | x | x
OC(COC1CCCCC1)CN1CCCCC1 (stereo not given) | n | n | n | n | 55 | n | n | n
COc1ccc(NC(=O)CN2C(=O)C(c3ccccc3)=NC23CCCCCC3)cc1 | n | n | n | x | 59 | n | n | n
C/C(=N\NC(=O)c1cc(Cl)ccc1O)c1ccc(Br)s1 | n | n | n | x | 92.7 | n | 79.8 | n | Scp-1 Tm shift=n
COc1cccc(-c2nn(C)c3sc(C(=O)NCc4ccccn4)cc23)c1 | n | n | n | x | n | n | x | x
CCOC(=O)/C(CCC[N+](C)(CC)CC)=N\O | n | n | n | n | 99 | n | n | n
C=CCn1c(C)c(/C=C/c2cc[n+](C)cc2)c2ccccc21 | n | n | n | n | n | n | x | x
CS(=O)c1ccc(-n2c(=O)n(Cc3ccccc3)c(=O)c3[nH]cnc32)cc1 (stereo not given) | n | n | n | n | n | n | x | x
CO[C@H]1CN(C)C(=O)c2cc(NC(C)=O)ccc2OC[C@@H](C)N(C(=O)c2ccccc2)C[C@H]1C | x | x | x | n | x | x | x | x
Cc1ccc(OCC(=O)N(C)CC(=O)NCc2ccco2)c(Br)c1 | n | n | n | n | 70 | n | 75 | n | Scp-1 Tm shift=n
COc1nc(-c2ccccc2)ccc1-c1noc(-c2ccco2)n1 | n | n | n | x | 99 | n | n | n
CCOC(=O)[C@@H]1[C@H]2COc3cc(OC)ccc3[C@@H]2N2C(=O)N(c3ccc(Br)cc3)C(=O)[C@]12C | n | n | n | n | 53 | n | n | n
C[n+]1cccc(C(=O)NCC2CCCO2)c1 (stereo not given) | n | n | n | n | 60 | n | n | n
Cc1[nH]c(=O)c(C#N)c(C)c1CCC(=O)Nc1cc(S(C)(=O)=O)ccc1Cl | n | n | n | n | 58 | n | n | n
O=C(NNC(=O)c1ccc(NC(=O)c2ccccc2)cc1)Nc1ccccc1 | n | n | n | n | 51 | n | 67 | n | Scp-1 Tm shift=n
O=C(NCCc1nc2ccccc2[nH]1)c1ccc(Br)o1 | n | n | n | n | 61.3 | n | n | n
Cc1ccn2cc(CCNS(=O)(=O)c3ccc(F)c(C(F)(F)F)c3)nc2c1 | n | n | n | n | n | n | x | x

Screening results as filed in PubChem BioAssay.
